Key:
[1] = test system: Panel NCI-60 (60 carcinoma cell lines); assay: Cytostatic activity against human Panel NCI-60 (60 carcinoma cell lines) incubated for 48 hrs by SRB assay; type: functional
In short: (§1)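 NCI-60 five-concentration screen: lines seeded 5×10^3–4×10^4 cells/well depending on line; compound diluted in fresh medium at scalar concentrations 0–100 or 0–1000 μM; 48 h exposure, in situ fixation, sulforhodamine B protein staining, optical density read; GI50, TGI and LC50 per NCI procedures; panel mean = mean graph midpoint.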

Ovarian cancer cell line [2] = assay: Cytotoxicity against human Ovarian cancer cells incubated for 48 hrs by SRB assay; type: functional; in short: as §1
Ovarian cancer cell line [3] = assay: Cytostatic activity against human Ovarian cancer cells incubated for 48 hrs by SRB assay; type: functional; in short: as §1
Renal cancer cell line [4] = assay: Cytostatic activity against human Renal cancer cells incubated for 48 hrs by SRB assay; type: functional; in short: as §1
Melanoma cell line [5] = assay: Cell growth inhibition of human Melanoma cells incubated for 48 hrs by SRB assay; type: functional; in short: as §1
[6] = test system: Panel NCI-60 (60 carcinoma cell lines); assay: Cell growth inhibition of human Panel NCI-60 (60 carcinoma cell lines) incubated for 48 hrs by SRB assay; type: functional; in short: as §1
[7] = Cytotoxicity against human Leukemia cancer cells incubated for 48 hrs by SRB assay; type: functional; conditions: Leukemia cell, read-out: LC50 (the source's name)
In short: (§2)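 NCI DTP five-concentration screen. Cells were seeded at 5 × 10³–4 × 10⁴ cells/well, depending on the line. Compounds were diluted in fresh medium and added at scalar concentrations over 0–1000 µM or 0–100 µM. After 48 h the cells were fixed in situ, stained with sulforhodamine B, and optical density was read. GI50, TGI and LC50 were derived by NCI procedures, and the panel mean is the mean graph midpoint.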

Breast cancer cell line [8] = assay: Cytostatic activity against human Breast cancer cells incubated for 48 hrs by SRB assay; type: functional; in short: as §1
[9] = Cell growth inhibition of human Leukemia cancer cells incubated for 48 hrs by SRB assay; type: functional; in short: as §1
Colon carcinoma cell [10] = assay: Cytostatic activity against human Colon carcinoma cells incubated for 48 hrs by SRB assay; type: functional; in short: as §1
Renal cancer cell line [11] = assay: Cell growth inhibition of human Renal cancer cells incubated for 48 hrs by SRB assay; type: functional; in short: as §1
Colon carcinoma cell [12] = assay: Cytotoxicity against human Colon carcinoma cells incubated for 48 hrs by SRB assay; type: functional; in short: as §1
Breast cancer cell line [13] = assay: Cytotoxicity against human Breast cancer cells incubated for 48 hrs by SRB assay; type: functional; in short: as §1
Prostatic carcinoma cell = assay: Cell growth inhibition of human Prostate carcinoma cells incubated for 48 hrs by SRB assay; type: functional; in short: as §1
NSCLC = assay: Cell growth inhibition of human NSCLC cells incubated for 48 hrs by SRB assay; type: functional; in short: as §1
CNS carcinoma cell [14] = assay: Cell growth inhibition of human CNS carcinoma cells incubated for 48 hrs by SRB assay; type: functional; in short: as §1
[15] = Cytostatic activity against human Leukemia cancer cells incubated for 48 hrs by SRB assay; type: functional, Leukemia cell; in short: as §1
Breast cancer cell line [16] = assay: Cell growth inhibition of human Breast cancer cells incubated for 48 hrs by SRB assay; type: functional; conditions: read-out: LC50 (the source's name); in short: as §2
Melanoma cell line [17] = assay: […] against human Melanoma cells incubated for 48 hrs by SRB assay; type: functional; conditions: read-out: LC50 (the source's name); in short: as §2
CNS carcinoma cell [18] = assay: Cytostatic activity against human CNS carcinoma cells incubated for 48 hrs by SRB assay; type: functional; in short: as §1

SMILES	GI [1] [µM]	GI (Ovarian cancer cell line [2]) [µM]	TGI (Ovarian cancer cell line [3]) [µM]	GI (Renal cancer cell line [4]) [µM]	GI (Melanoma cell line [5]) [µM]	GI50 [6] [µM]	CC50 [7] [µM]	TGI (Breast cancer cell line [8]) [µM]	GI50 [9] [µM]	TGI (Colon carcinoma cell [10]) [µM]	GI50 (Renal cancer cell line [11]) [µM]	GI (Colon carcinoma cell [12]) [µM]	GI (Breast cancer cell line [13]) [µM]	GI (Prostatic carcinoma cell) [µM]	GI (NSCLC) [µM]	GI50 (CNS carcinoma cell [14]) [µM]	GI [15] [µM]	CC50 (Breast cancer cell line [16]) [µM]	CC50 (Melanoma cell line [17]) [µM]	GI (CNS carcinoma cell [18]) [µM]
COc1ccc2c(c1)/C(=C\c1cc(C(C)(C)C)cc(/C=C3/C(=O)N(C)c4ccc(OC)cc43)c1O)C(=O)N2C	6.61	28.18	7.24	8.32	1.86	2.24	100	6.17	2.82	4.79	2.51	16.98	36.31	3.09	2.34	1.91	20.42	2.24	3.98	4.9
O=C1Nc2cccc(F)c2/C1=C\c1cccc(/C=C2/C(=O)Nc3cccc(F)c32)c1	5.13	33.88	7.59	4.17	1.7	1.91	100	6.17	1.23	3.31	1.86	6.76	16.98	2.14	2.4	1.82	6.92	2	3.72	4.27
COc1ccc2[nH]c(Cl)c(/C=C3/C(=O)N(C)c4cc5c(cc43)/C(=C\c3c(Cl)[nH]c4ccc(OC)cc34)C(=O)N5C)c2c1	4.9	12.59	4.69	4.47	2.04	2.04	89.1	6.31	2.24	4.68	1.78	11.75	21.88	1.95	1.78	1.74	6.17	3.16	4.9	4.07
O=C1Nc2cc(Cl)ccc2/C1=C\c1cccc(/C=C2/C(=O)Nc3cc(Cl)ccc32)c1	7.59	44.67	8.91	8.51	2.19	2.57	100	6.92	2.4	4.68	3.09	11.22	37.15	2.14	3.39	2.29	11.22	2.45	5.25	5.89
COc1cc2c(/C=C3/C(=O)N(C)c4cc5c(cc43)/C(=C\c3c(Cl)[nH]c4cc(C)c(OC)cc34)C(=O)N5C)c(Cl)[nH]c2cc1C	7.59	45.71	10.7	7.24	2.34	2.04	42.7	10	1.2	4.17	1.95	9.77	33.11	1.82	2.19	1.82	5.37	24.6	6.46	7.76
COc1ccc2c(c1)/C(=C\c1ccc3ccc4ccc(/C=C5/C(=O)N(C)c6ccc(OC)cc65)nc4c3n1)C(=O)N2C	12.88	89.13	28.2	5.89	2.14	2.63	–	18.6	3.16	6.31	2.34	13.49	64.57	2.57	2.57	3.16	56.23	3.09	4.79	17.78
CC(C)(C)c1cc(/C=C2/C(=O)Nc3cccc(F)c32)c(O)c(/C=C2/C(=O)Nc3cccc(F)c32)c1	6.46	15.49	5.89	7.24	2.29	2.14	22.9	8.51	1.58	6.46	2.45	16.98	33.88	2.75	2.14	2.09	4.79	2.04	5.5	6.46
COc1cc2c(cc1C)NC(=O)/C2=C/c1ccc2ccc3ccc(/C=C4/C(=O)Nc5cc(C)c(OC)cc54)nc3c2n1	26.3	77.62	38.9	29.51	6.03	5.13	–	25.7	2.51	10.2	6.31	46.77	–	2.95	6.76	8.51	22.91	3.98	17.8	40.74
O=C1Nc2ccc(F)cc2/C1=C\c1cccc(/C=C2/C(=O)Nc3ccc(F)cc32)c1	4.47	32.4	–	3.47	1.58	1.62	7.41	–	1.66	–	1.58	9.33	–	1.48	1.82	1.35	9.77	9.33	10.2	3.24

Source: ChEMBL document CHEMBL5500359, “Identification of a new bisindolinone arresting IGROV1 cells proliferation” (Eur J Med Chem, 2024)
